High-throughput results: PubChem, several laboratories
Shown are actives, neighbours in structure and some others; about 1.5% of the full set was active somewhere.
Tb hexokinase: blocks Trypanosoma brucei hexokinase 1 activity | recombinant TbHK1, G6PDH-coupled NADH A340 | inhibition, % at 10 µM | actives 0.11% (n = 220,000);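 active means inhibition of 50% or more in the single-dose primary screen; inactive means inhibition below 50%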
L929 necroptosis: L929 zVAD cell death inhibition | L929 zVAD necroptosis rescue, ATP luminescence, 24 h; with zVAD 60 µM | viability rescue, % at 10 µM | actives 0.38% (n = 220,000) | AID 1377;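 active means activation, scaled between plate controls, above about 75%, limit read from the data; inactive means activation under that limit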;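 further: 0% = zVAD with DMSO and 100% = DMSO alone without zVAD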
S1P4 agonist: human S1P4 receptor agonism; O95977; S1P4-expressing cell line, agonist reporter assay; activation, % at 4.98 µM; actives 0.35% (n = 220,000); AID 1509; in the data active means activation above about 11%;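 further: 0% = DMSO vehicle and 100% = reference agonist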
Target sequence (O95977 whole entry, looked up): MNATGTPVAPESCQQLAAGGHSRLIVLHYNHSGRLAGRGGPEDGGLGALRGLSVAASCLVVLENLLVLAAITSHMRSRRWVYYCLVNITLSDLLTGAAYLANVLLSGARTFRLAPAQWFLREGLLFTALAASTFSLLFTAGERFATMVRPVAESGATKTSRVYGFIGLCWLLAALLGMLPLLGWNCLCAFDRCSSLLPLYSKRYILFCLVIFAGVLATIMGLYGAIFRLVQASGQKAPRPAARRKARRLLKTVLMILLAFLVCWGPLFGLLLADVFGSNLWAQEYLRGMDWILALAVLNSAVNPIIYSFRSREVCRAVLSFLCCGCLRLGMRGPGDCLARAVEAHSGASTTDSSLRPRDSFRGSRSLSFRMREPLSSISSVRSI
Dynein cargo inh: blocks dynein driven cargo transport along microtubules | 3617.4 mouse cells, GR-EGFP nuclear translocation imaging; test concentration mostly 20 µM; stimulated with dexamethasone, 1 µM; active compounds read low | z-score, hits read low | actives 0.47% (n = 220,000) | AID 1381;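 active means plate z-score of nuclear minus cytoplasmic receptor signal below a set negative limit, without overly bright fluorescence or cell loss, cut at about -3.5 in these data, passing the limit was not always enough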;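 further: z-score of nuclear minus cytoplasmic ring GR-EGFP intensity difference per well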
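Buffer or medium: tetracycline-free induction medium containing charcoal-stripped FBS / Reagent: dexamethasone agonist, 1.0 µM final, for 30 min / Technique: automated 10x imaging of fixed Hoechst-stained cells / Times: induction 48 h, compound 1 h, agonist 30 min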
S1P4 antag: antagonists of human S1P4 receptor; inhibition, % at 4.98 µM; S1P4-expressing cells, antagonist mode, reporter read-out; AID 1510; actives 0.26% (n = 220,000); in the data active means inhibition above about 29%;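 further: 0% = wells stimulated with agonist and 100% = vehicle wells without agonist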
TNF death inh: blocks TNF-alpha induced death of Jurkat FADD-/- cells; Jurkat FADD-/- TNF necroptosis rescue, ATP luminescence, 24 h; 0 = TNF only, 100 = no-TNF cells; activation (protection from cell death), % at 10 µM; actives 0.068% (n = 220,000);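 active means activation, meaning protection from cell death, of at least 50% relative to plate controls; inactive means activation below 50%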;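 further: necroptosis triggered by 40 ng/mL TNF-alpha added together with compound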
Numbers without * were called inactive.

What do the screens show for `CC1(C)Oc2ccc3ccc(=O)oc3c2-c2cnoc21`?
Tb hexokinase: -5; L929 necroptosis: 2; S1P4 agonist: 1; Dynein cargo inh: -0.52; S1P4 antag: -16; TNF death inh: 1

What do the screens show for `CC(=O)Nc1cccc(C(=O)OC(C(=O)c2ccc(C)c(C)c2)c2ccccc2)c1` (configuration not stated)?
Tb hexokinase: -7; L929 necroptosis: 83*; S1P4 agonist: -1; Dynein cargo inh: -0.21; S1P4 antag: -17; TNF death inh: -9

How did CCOc1ccsc1C(=O)O do in these assays?
Tb hexokinase: 1; L929 necroptosis: 0; S1P4 agonist: 1; Dynein cargo inh: -0.14; S1P4 antag: -1; TNF death inh: 0

How did CC(=O)Nc1ccc(Sc2ncccc2C(=O)Nc2cc(Cl)cc(Cl)c2)cn1 do in these assays?
Tb hexokinase: -6; L929 necroptosis: 89*; S1P4 agonist: -1; Dynein cargo inh: 0.25; S1P4 antag: -11; TNF death inh: -6

Results for CCN1/C(=C/C=C/c2oc3ccc(-c4ccccc4)cc3[n+]2CC)Oc2ccc(-c3ccccc3)cc21 ?
Tb hexokinase: 101*; L929 necroptosis: -5; S1P4 agonist: 1; Dynein cargo inh: -7; S1P4 antag: 10; TNF death inh: -17

Results for COCCN=c1scc(-c2cccs2)n1/N=C/c1ccc(O)c(O)c1O ?
Tb hexokinase: 4; L929 necroptosis: 2; S1P4 agonist: 13*; Dynein cargo inh: -3; S1P4 antag: -16; TNF death inh: -9

What do the screens show for `CCN1/C(=C/c2ccc3cc(C)ccc3[n+]2CC)Sc2cc(C)c(C)cc21`?
Tb hexokinase: 13; L929 necroptosis: 17; S1P4 agonist: -2; Dynein cargo inh: -0.41; S1P4 antag: 1; TNF death inh: -9

Results for NS(=O)(=O)c1ccc(NC(=S)Nc2ccn(Cc3cccc4ccccc34)n2)cc1 ?
Tb hexokinase: -4; L929 necroptosis: 0; S1P4 agonist: -1; Dynein cargo inh: 1.2; S1P4 antag: 2; TNF death inh: -7

How did O=C1/C(=C/c2cccc([N+](=O)[O-])c2)CSc2ccc(Cl)cc21 do in these assays?
Tb hexokinase: -12; L929 necroptosis: 0; S1P4 agonist: -1; Dynein cargo inh: -0.69; S1P4 antag: 5; TNF death inh: 15

Results for Cc1cc(C)c2c(=O)n(CC(=O)Nc3cccc(Cl)c3C)sc2n1 ?
Tb hexokinase: 16; L929 necroptosis: 0; S1P4 agonist: 2; Dynein cargo inh: -1.1; S1P4 antag: 8; TNF death inh: -4

How did CC[C@@H](C)C(NC(=O)OC(C)(C)C)c1cn([C@@H](Cc2ccc(O)cc2)C(=O)N2CCN(C(=O)OC(C)(C)C)CC2)nn1 (some centres not stated) do in these assays?
Tb hexokinase: -6; L929 necroptosis: 3; S1P4 agonist: 0; Dynein cargo inh: 2.3; S1P4 antag: 14; TNF death inh: 0

What do the screens show for `C/C(CC(=O)NCc1ccco1)=N\NC(=O)C(c1ccccc1)c1ccccc1`?
Tb hexokinase: 2; L929 necroptosis: 77*; S1P4 agonist: -1; Dynein cargo inh: 1.9; S1P4 antag: -1; TNF death inh: 27

Results for O=[N+]([O-])c1ccc(Nc2ccc(F)cc2)nc1 ?
Tb hexokinase: -19; L929 necroptosis: 4; S1P4 agonist: 0; Dynein cargo inh: 1.2; S1P4 antag: -13; TNF death inh: 73*

Results for CC1(C)Oc2ccc3ccc(=O)oc3c2-c2cn[nH]c21 ?
Tb hexokinase: -20; L929 necroptosis: 75*; S1P4 agonist: 1; Dynein cargo inh: 3.7; S1P4 antag: -4; TNF death inh: -7

How did O=[N+]([O-])c1cc(Cl)cc(/C=N/Nc2nc3ccccc3s2)c1O do in these assays?
Tb hexokinase: -4; L929 necroptosis: 11; S1P4 agonist: -1; Dynein cargo inh: 0.08; S1P4 antag: -15; TNF death inh: -1

Results for O=C(C1CCCO1)N1CCN(c2ccccn2)CC1 (configuration not stated) ?
Tb hexokinase: -4; L929 necroptosis: 1; S1P4 agonist: 1; Dynein cargo inh: -0.88; S1P4 antag: -6; TNF death inh: 2

How did Cc1cc(C2(c3ccc(O)c(C)c3)C(=O)Nc3ccccc32)ccc1O do in these assays?
Tb hexokinase: -3; L929 necroptosis: -1; S1P4 agonist: 0; Dynein cargo inh: -2.7; S1P4 antag: -3; TNF death inh: -14
